Screens as filed in PubChem BioAssay.
MT stabilizer = microtubule stabilizers in HeLa cells; HeLa tubulin immunostaining HCS, 24 h; share of cells brighter than vehicle mean+2SD; % tubulin-high responders, % at 10 µM; 200,000 tested, 0.83% active;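 active = plate Z-score above 3 for both tubulin-high and condensed-nucleus cell shares, with cell loss under 80%, at 10 µM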;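 also: anti alpha tubulin signal scored within the nucleus-defined area of each cell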
IEC-6 cytotox = IEC-6 cytotoxicity, counter-screen for KLF5 inhibitors | luminescence viability | inhibition, % at 5 µM | AID 1825 | 290,000 tested, 0.78% active; in the data active = inhibition above about 22%
Ba/F3 V617F tox = reduce viability of Ba/F3 cells dependent on JAK2V617F | Ba/F3 EpoR-JAK2V617F viability, ATP luminescence | AID 1446 | inhibition, % at 5.6 µM | 220,000 tested, 1.1% active;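 active = inhibition above the campaign mean plus 3 SD over all tested compounds, cut at about 24% in these data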;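 also: cytokine-independent growth of Ba/F3 cells driven by EpoR plus mutant JAK2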
BaF3 parental = reduces parental Ba/F3 cell viability, JAK2V617F counter-screen. CellTiter-Glo ATP luminescence. inhibition, % at 5.6 µM. 220,000 tested, 1.1% active;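 active = inhibition above a per-campaign cutoff, the mean inhibition of all tested compounds plus 3 SD, cut at about 27% in these data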
b-catenin transl = beta-catenin nuclear translocation modulation | AID 1665 | 190,000 tested, 0.3% active | HeLa beta-catenin nuclear translocation, immunofluorescence imaging | nuclear translocation activity, % at 5 µM;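 active = nuclear translocation activity above 50% at 5 µM, with a well cell count of 50 or more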;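 also: per-cell ratio of nuclear to cytoplasmic median beta-catenin stain intensity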
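Test system: human HeLa cells, endogenous beta-catenin. Times: 24 h compound exposure, 37°C. Measured by: beta-catenin immunofluorescence imaging with DAPI.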
APP transl inh = APP translation inhibition. SH-SY5Y APP 5'UTR-luciferase reporter, luminescence. inhibition, % at 2 µM. 190,000 tested, 0.82% active;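 active = inhibition above a set limit, derived from the sample mean plus 3 SD, cut at about 45% in these data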
BaF3 parental 2 = reduces parental Ba/F3 viability, JAK2V617F counter-screen. shares compounds with Ba/F3 V617F tox. inhibition, % at 5.6 µM. CellTiter-Glo luminescence; cells kept alive by added IL-3. 580 tested, 31% active. AID 1520;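 active = cell growth inhibition above the hit limit set in the earlier mutant JAK2 cell screen, cut at about 27% in these data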
JAK2V617F conf = confirmation: loss of viability in JAK2V617F-dependent Ba/F3 cells. Ba/F3 EpoR-JAK2V617F viability, CellTiter-Glo luminescence. shares compounds with Ba/F3 V617F tox. 580 tested, 66% active. inhibition, % at 5.6 µM;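 active = mean inhibition above the hit cutoff derived in the earlier primary screen, cut at about 25% in these data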;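 also: higher means lower luminescence from reduced cell ATP and viability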
Of the large screens only hits and unclear results are named; the others gave an inactive call (follow-up assays come after a bar, where shown). An excerpt weighted towards active compounds, which were near 2.2% of everything screened.

COC1(OC)C(/C=C/c2ccc(C)cc2)C(C#N)(C#N)C1(OC)OC (centres undefined)	Ba/F3 V617F tox 37 (no result: b-catenin transl) | BaF3 parental 2 inactive | JAK2V617F conf 50
CCCOc1ccc2ccccc2c1/C=N/n1c(C)nnc1-n1nc(C)cc1C	MT stabilizer 55.3, Ba/F3 V617F tox 23.5, b-catenin transl 168.2 | BaF3 parental 2 55.0 | JAK2V617F conf 65.7
Nc1nonc1-c1nc2ccccc2n1CC(=O)N/N=C/c1ccc(-c2cccc(C(=O)O)c2)o1	none
Cc1ccc(S(=O)(=O)NCc2ccc(C(=O)N(C)CCC#N)cc2)cc1	Ba/F3 V617F tox 93 (no result: APP transl inh) | BaF3 parental 2 inactive | JAK2V617F conf inactive
CN1/C(=C\C(=O)CSc2nnc(NCc3ccccc3)s2)C(C)(C)c2ccccc21	Ba/F3 V617F tox 33 | BaF3 parental 2 inactive | JAK2V617F conf inactive
Cc1ccc(OCCNC(=O)c2ccccc2F)cc1	none (no result: MT stabilizer, Ba/F3 V617F tox, BaF3 parental, b-catenin transl, APP transl inh)
CC(=O)Nc1ccc2c(c1)C(C)(C)C(C)N2C (centres undefined)	none
Cc1cc2ccccn2c1C(=O)c1ccc([N+](=O)[O-])o1	Ba/F3 V617F tox 27, APP transl inh 54 | BaF3 parental 2 inactive | JAK2V617F conf 42
CCOc1cc(Br)ccc1S(=O)(=O)NCc1ccccc1	Ba/F3 V617F tox 101 | BaF3 parental 2 inactive | JAK2V617F conf inactive
CSc1nnnn1-c1ccc(C)c(Cl)c1	none
C[C@H]1CN=C(Nc2ccccc2)N1CC1CCCCCC1	none (no result: MT stabilizer, Ba/F3 V617F tox, BaF3 parental, b-catenin transl, APP transl inh)
COc1ccc(C2=Nn3c(nnc3C3CCCCC3)SC2)cc1OC	Ba/F3 V617F tox 25 (no result: b-catenin transl) | BaF3 parental 2 inactive | JAK2V617F conf 51
Oc1ccc(/C=N/N2CCN(C3c4ccccc4-c4ccccc43)CC2)cc1O	Ba/F3 V617F tox 70.1 (no result: MT stabilizer, APP transl inh) | BaF3 parental 2 inactive | JAK2V617F conf 89.9
Cc1ccccc1CN1CCN(c2nc3ccccc3s2)CC1	none (no result: MT stabilizer, Ba/F3 V617F tox, BaF3 parental, b-catenin transl, APP transl inh)
NC(=O)CSc1nc(-c2ccccc2)nc2ccccc12	none (no result: MT stabilizer, Ba/F3 V617F tox, BaF3 parental, b-catenin transl, APP transl inh)
Cc1ccc(N/C(=C\C(=O)c2ccccc2)C(=O)O)cc1	Ba/F3 V617F tox 40.2 | BaF3 parental 2 inactive | JAK2V617F conf inactive
O=C(Nn1c(-c2ccc(F)cc2)nc2ccccc2c1=O)c1cccnc1	Ba/F3 V617F tox 66 | BaF3 parental 2 inactive | JAK2V617F conf inactive
CCCCNC(=O)NC1(C(F)(F)F)Oc2ccccc2O1	none
CCOc1ccccc1CNC(=O)Cn1ccc2cc(S(=O)(=O)N3CCCC3)ccc21	none (no result: MT stabilizer, Ba/F3 V617F tox, BaF3 parental, b-catenin transl, APP transl inh)
c1cncc(CNCc2ccco2)c1	none (no result: MT stabilizer, Ba/F3 V617F tox, BaF3 parental, b-catenin transl, APP transl inh)
O=C(/C=C/c1ccc([N+](=O)[O-])s1)N1CCCC1	none
CCN(CC)S(=O)(=O)c1ccc(N/N=C/c2ccc(O)cc2O)nc1	Ba/F3 V617F tox 50, APP transl inh 81 (no result: b-catenin transl) | BaF3 parental 2 83 | JAK2V617F conf 93
O=C(O)/C=C\C(=O)Nc1ccccc1C#Cc1ccc(Br)cc1	Ba/F3 V617F tox 35.8 | BaF3 parental 2 inactive | JAK2V617F conf inactive
COc1ccc(CNC(=O)C/C(C)=N/NC(=O)c2ccc(OC)cc2OC)cc1	none (no result: MT stabilizer, Ba/F3 V617F tox, BaF3 parental, b-catenin transl, APP transl inh)
O=c1c2ccccc2nnn1-c1ccc(Br)cc1	none (no result: MT stabilizer, APP transl inh)
Cc1cc(C)cc(OCC(=O)O/N=C(\N)c2cccnc2)c1	Ba/F3 V617F tox 34.8 (no result: MT stabilizer, APP transl inh) | BaF3 parental 2 inactive | JAK2V617F conf inactive
CC(OC(=O)CCCN=C1NS(=O)(=O)c2ccccc21)C(=O)NC1CCCCC1C (centres undefined)	none (no result: MT stabilizer, Ba/F3 V617F tox, BaF3 parental, b-catenin transl, APP transl inh)
CO/N=C\CC(=O)Nc1ccc(F)cc1	none
Nc1[nH]n(-c2ccccc2)c(=O)c1N=Nc1ccc2c(c1)OCO2	Ba/F3 V617F tox 27 (no result: MT stabilizer, APP transl inh) | BaF3 parental 2 57 | JAK2V617F conf 44
COC(=O)COc1cccc2c(=O)n(CC(=O)NCc3ccc(F)cc3)ccc12	MT stabilizer 20, Ba/F3 V617F tox 74, APP transl inh 73 | BaF3 parental 2 inactive | JAK2V617F conf 86
COc1ccc(N2CCc3c(C)nc4c(OC)cc(OC)cc4c32)c(OC)c1	Ba/F3 V617F tox 48.0 (no result: b-catenin transl) | BaF3 parental 2 inactive | JAK2V617F conf 64.3
COc1ccc(Cl)c(Cn2c(NCc3ccco3)nc3c2c(=O)n(C)c(=O)n3C)c1	Ba/F3 V617F tox 37.4 | BaF3 parental 2 82.8 | JAK2V617F conf 61.8
Cc1ccc(NC(=O)/C(=C\c2ccccc2)NC(=O)/C=C/c2ccccc2)cc1	Ba/F3 V617F tox 72 | BaF3 parental 2 inactive | JAK2V617F conf inactive
